The source made the active and inactive calls. The calls are words filed in the database; no cut-off is given here.
Tests used:
[1] = biological target: T1, 5-hydroxytryptamine receptor 1A (Homo sapiens, UniProt P08908); test: Displacement of [3H]8-OH-DPAT from 5HT1A receptor expressed in CHO cells by liquid scintillation counting; assay type: cell-based
T1 sequence (P08908 whole entry): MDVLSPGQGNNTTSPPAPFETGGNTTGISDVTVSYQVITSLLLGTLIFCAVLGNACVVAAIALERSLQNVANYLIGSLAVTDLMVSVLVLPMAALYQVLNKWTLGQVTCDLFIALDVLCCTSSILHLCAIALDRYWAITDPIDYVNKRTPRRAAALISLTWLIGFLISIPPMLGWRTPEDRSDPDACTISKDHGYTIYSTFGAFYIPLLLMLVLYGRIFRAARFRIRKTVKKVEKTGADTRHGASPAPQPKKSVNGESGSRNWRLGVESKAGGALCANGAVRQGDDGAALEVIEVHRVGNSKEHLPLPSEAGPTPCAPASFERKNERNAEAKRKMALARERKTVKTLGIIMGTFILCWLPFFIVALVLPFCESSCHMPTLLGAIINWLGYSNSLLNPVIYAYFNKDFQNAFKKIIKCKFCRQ
Procedure, shortened: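 Binding buffer 50 mM Tris, 4 mM MgCl2, pH 7.4. Nonspecific binding defined with 10 μM of a selective 5-HT1A antagonist. GF/B filtration with cold Tris/EDTA wash, scintillation counting. IC50/Ki by sigmoidal nonlinear regression. Mean of 5-6 experiments.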

[2] = biological target: D(1A) dopamine receptor (Homo sapiens, UniProt P21728); test: Displacement of [3H]SCH23390 from dopamine D1 receptor expressed in HEK293 cells by liquid scintillation counting; assay type: cell-based
D(1A) dopamine receptor, sequence (P21728 whole entry): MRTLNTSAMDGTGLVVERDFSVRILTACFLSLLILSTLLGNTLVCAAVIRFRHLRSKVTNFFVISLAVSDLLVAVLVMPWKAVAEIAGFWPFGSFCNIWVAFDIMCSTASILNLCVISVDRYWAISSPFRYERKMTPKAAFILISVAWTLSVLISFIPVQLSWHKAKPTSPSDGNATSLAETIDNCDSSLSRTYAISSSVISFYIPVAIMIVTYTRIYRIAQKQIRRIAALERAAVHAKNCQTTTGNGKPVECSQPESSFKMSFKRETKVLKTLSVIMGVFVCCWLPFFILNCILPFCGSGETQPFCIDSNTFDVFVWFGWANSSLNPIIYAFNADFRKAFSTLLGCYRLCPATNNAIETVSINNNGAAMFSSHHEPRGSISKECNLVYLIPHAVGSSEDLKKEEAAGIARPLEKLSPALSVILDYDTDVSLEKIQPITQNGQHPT
Procedure, shortened: (§1)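 Membranes from stably transfected HEK293 cells (15 μg/tube) expressing D1 (radioligand [3H]SCH23390) or D2 (radioligand [3H]spiperone), 0.7 nM radioligand, compound 1 nM–100 μM, duplicate tubes, 50 min at 30 °C. Buffer 50 mM Tris, 4 mM MgCl2, pH 7.4. Nonspecific binding with 10 μM SCH23390 (D1) or spiperone (D2). GF/B filtration, scintillation counting. Ki by sigmoidal nonlinear regression.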

[3] = biological target: D(2) dopamine receptor (Homo sapiens, UniProt P14416); test: Displacement of [3H]spiperone from dopamine D2 receptor expressed in HEK293 cells by liquid scintillation counting; assay type: cell-based; procedure, shortened: as §1
D(2) dopamine receptor, sequence (P14416 whole entry): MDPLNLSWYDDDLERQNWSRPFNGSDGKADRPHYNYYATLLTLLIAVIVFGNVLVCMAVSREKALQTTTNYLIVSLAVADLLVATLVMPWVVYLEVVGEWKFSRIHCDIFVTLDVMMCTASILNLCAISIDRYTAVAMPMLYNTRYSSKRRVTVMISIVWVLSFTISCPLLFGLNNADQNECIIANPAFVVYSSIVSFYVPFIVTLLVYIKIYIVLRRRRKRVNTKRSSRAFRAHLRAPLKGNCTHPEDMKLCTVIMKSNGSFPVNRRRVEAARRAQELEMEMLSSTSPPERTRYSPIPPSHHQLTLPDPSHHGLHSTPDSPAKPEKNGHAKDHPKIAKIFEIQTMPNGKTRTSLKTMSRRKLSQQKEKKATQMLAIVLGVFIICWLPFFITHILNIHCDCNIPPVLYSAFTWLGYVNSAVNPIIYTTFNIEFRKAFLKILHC

[4] = biological target: T2, 5-hydroxytryptamine receptor 1A (Homo sapiens) (UniProt P08908); test: Agonist activity at 5HT1A receptor expressed in CHO cells assessed as stimulation of [35S]GTPgamma binding relative to control; assay type: functional, cell-based
T2 sequence (whole entry): T1 sequence (P08908 whole entry)

[5] = biological target: T1, 5-hydroxytryptamine receptor 1A; test: Agonist activity at 5HT1A receptor expressed in CHO cells assessed as stimulation of [35S]GTPgamma binding; assay type: functional, cell-based
[6] = biological target: T2, 5-hydroxytryptamine receptor 1A (Homo sapiens); test: Antagonist activity at 5HT1A receptor expressed in CHO cells assessed as inhibition of 5-HT-stimulated [35S]GTPgamma binding relative to control; assay type: functional, cell-based
[7] = biological target: T1, 5-hydroxytryptamine receptor 1A; test: […] activity at 5HT1A receptor expressed in CHO cells assessed as inhibition of 5-HT-stimulated [35S]GTPgamma binding; assay type: functional, cell-based
[8] = system: Rattus norvegicus; test: Increase in ventral tegmental area dopaminergic neuron bursting level in D2-like receptor antagonist raclopride-pretreated Sprague-Dawley rat at 1 mg/kg, iv relative to untreated control; assay type: functional, organism-based; design: dose 1 mg/kg
[9] = system: Rattus norvegicus; test: Increase in ventral tegmental area dopaminergic neuron firing rate in D2-like receptor antagonist raclopride-pretreated Sprague-Dawley rat at 1 mg/kg, iv in presence of 5HT1A receptor antagonist WAY-100635 administered post compound dose; assay type: functional, organism-based; design: dose 1 mg/kg
[10] = system: Rattus norvegicus; test: Increase in ventral tegmental area dopaminergic neuron bursting level in D2-like receptor antagonist raclopride-pretreated Sprague-Dawley rat at 1 mg/kg, iv in presence of 5HT1A receptor antagonist WAY-100635 administered post compound dose; assay type: functional, organism-based; design: dose 1 mg/kg
[11] = system: Rattus norvegicus; test: Increase in ventral tegmental area dopaminergic neuron firing rate in D2-like receptor antagonist raclopride-pretreated Sprague-Dawley rat at 1 mg/kg, iv in pretreated with 5HT1A receptor antagonist WAY-100635; assay type: functional, organism-based; design: dose 1 mg/kg
[12] = system: Rattus norvegicus; test: Increase in ventral tegmental area dopaminergic neuron bursting level in D2-like receptor antagonist raclopride-pretreated Sprague-Dawley rat at 1 mg/kg, iv in pretreated with 5HT1A receptor antagonist WAY-100635; assay type: functional, organism-based; design: dose 1 mg/kg
[13] = system: Rattus norvegicus; test: Anxiolytic effect in Sprague-Dawley rat assessed as increase in number of entries at open arm at 3 mg/kg, ip pretreated for 1 hr by elevated plus maze test; assay type: functional, organism-based; design: dose 3 mg/kg
Procedure, shortened: (§2)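 Male rats, 250-300 g, given saline or test compound ip (1.0 or 3.0 mg/kg) 1 h before the maze. Two open and two closed arms (40 cm walls), 50 × 10 cm arms, raised 50 cm. Rat placed on centre facing a closed arm and allowed 5 min to explore. Video tracking recorded open-arm entries and time. Mean ± SE, n = 7-9; comparison to the saline group.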

[14] = system: Rattus norvegicus; test: Anxiolytic effect in Sprague-Dawley rat assessed as increase in time spent at open arm at 3 mg/kg, ip pretreated for 1 hr by elevated plus maze test; assay type: functional, organism-based; design: dose 3 mg/kg; procedure, shortened: as §2
[15] = system: Rattus norvegicus; test: Anxiolytic effect in Sprague-Dawley rat assessed as increase in number of entries at open arm at 1 mg/kg, ip pretreated for 1 hr by elevated plus maze test; assay type: functional, organism-based; design: dose 1 mg/kg; procedure, shortened: as §2
[16] = system: Rattus norvegicus; test: Anxiolytic effect in Sprague-Dawley rat assessed as increase in time spent at open arm at 1 mg/kg, ip pretreated for 1 hr by elevated plus maze test; assay type: functional, organism-based; design: dose 1 mg/kg; procedure, shortened: as §2

Row | SMILES | Ki ([1]; read-out: Ki) | Ki [2] | Ki [3] | also measured
1 | C=CCc1ccc2c(c1O)-c1cccc3c1[C@@H](C2)N(C)CC3 | 135 nM | > 10000 nM | > 10000 nM | 
2 | COc1cc2c3c(c1)-c1c(O)cccc1C[C@H]3N(C)CC2 | 258 nM | 46 nM | 235 nM | 
3 | CCCN1CCc2cccc3c2[C@H]1Cc1ccc2c(c1-3)OC(C)C2 (mixture of isomers) | 340 nM |  |  | 
4 | CCCN1CCc2cccc3c2[C@H]1Cc1c(CC=C(C)C)ccc(O)c1-3 |  | > 10000 nM | > 10000 nM | Ki ([1]; cho): Not Active
5 | C=CCOc1cccc2c1-c1cccc3c1[C@@H](C2)N(CCC)CC3 | 279 nM | > 10000 nM | > 10000 nM | 
6 | C=C(C)Cc1ccc2c(c1O)-c1cccc3c1[C@@H](C2)N(CCC)CC3 |  | > 10000 nM | > 10000 nM | Ki ([1]; cho): Not Active
7 | C=CC(C)c1ccc2c(c1O)-c1cccc3c1[C@@H](C2)N(CCC)CC3 (mixture of isomers) | > 10000 nM |  |  | 
8 | CCCN1CCc2cccc3c2[C@H]1Cc1cccc(O)c1-3 | 45 nM | > 10000 nM |  | 
9 | C#CCOc1cccc2c1-c1cccc3c1[C@@H](C2)N(C)CC3 | 14 nM | > 10000 nM | > 10000 nM | Emax [4]: 73%; EC50 ([5]; read-out: EC50): 180 nM
10 | C=CC(C)c1ccc(O)c2c1C[C@@H]1c3c(cccc3-2)CCN1CCC (mixture of isomers) | 626 nM |  |  | 
11 | C=CCc1ccc2c(c1O)-c1cc(OC)cc3c1[C@@H](C2)N(C)CC3 | 144 nM | > 10000 nM | > 10000 nM | 
12 | C=CCOc1cccc2c1-c1cc(OC)cc3c1[C@@H](C2)N(C)CC3 | 66 nM | > 10000 nM | > 10000 nM | 
13 | C=C(C)COc1cccc2c1-c1cccc3c1[C@@H](C2)N(CCC)CC3 | 373 nM | > 10000 nM | > 10000 nM | 
14 | CCCN1CCc2cccc3c2[C@H]1Cc1ccc2cc(C)oc2c1-3 | 320 nM | > 10000 nM | > 10000 nM | 
15 | CC#CCOc1cccc2c1-c1cccc3c1[C@@H](C2)N(CCC)CC3 | 125 nM | > 10000 nM | > 10000 nM | 
16 | C=CCc1ccc2c(c1O)-c1cccc3c1[C@@H](C2)N(CCC)CC3 | 793 nM | > 10000 nM | > 10000 nM | 

Row | SMILES | Ki ([1]; read-out: Ki) | Ki [2] | Ki [3] | also measured
17 | NCCc1c[nH]c2ccc(O)cc12 [SEROTONIN] |  |  |  | Imax [6]: inactive; IC50 ([7]; cho): Not Active
18 | CCCN1CCc2cccc3c2[C@H]1Cc1cccc(OCC=C(C)C)c1-3 | 149 nM | > 10000 nM | > 10000 nM | 
19 | CCCN1CCc2cccc3c2[C@H]1Cc1ccc2c(c1-3)OC(C)(C)C2 | 630 nM | > 10000 nM | > 10000 nM | 
20 | CCCN1CCc2cccc3c2[C@H]1Cc1ccc2c(c1-3)OC(C)C2C (mixture of isomers) | 90 nM |  |  | 
21 | C[C@@H]1Cc2ccc3c(c2O1)-c1cccc2c1[C@@H](C3)N(C)CC2 (relative stereo) | 3.1 nM | > 10000 nM | > 10000 nM | Emax [4]: 127%; EC50 ([5]; read-out: EC50): 86 nM; Imax [6]: inactive; IC50 ([7]; cho): Not Active; Activity [8]: Active; Activity [9]: inactive; Activity [10]: inactive; Activity [11]: inactive; Activity [12]: inactive; Activity [13]: Active; Activity [14]: Active
22 | C[C@H]1Cc2ccc3c(c2O1)-c1cccc2c1[C@@H](C3)N(C)CC2 (relative stereo) | 45.3 nM | > 10000 nM | > 10000 nM | Emax [4]: inactive; EC50 ([5]; cho): Not Active; Imax [6]: 100%; IC50 ([7]; read-out: IC50): 18 nM; Activity [13]: inactive; Activity [14]: inactive; Activity [15]: inactive; Activity [16]: inactive
23 | C=CC(C)Oc1cccc2c1-c1cccc3c1[C@@H](C2)N(CCC)CC3 (mixture of isomers) | > 10000 nM |  |  | 
24 | CC1Cc2ccc3c(c2O1)-c1cccc2c1[C@@H](C3)N(C)CC2 (mixture of isomers) | 6.7 nM | > 10000 nM | > 10000 nM | Emax [4]: inactive; EC50 ([5]; cho): Not Active; Imax [6]: 100%; IC50 ([7]; read-out: IC50): 323 nM
25 | C#CCOc1cccc2c1-c1cccc3c1[C@@H](C2)N(CCC)CC3 | 55 nM | > 10000 nM | > 10000 nM | 
26 | Cc1cc2ccc3c(c2o1)-c1cccc2c1[C@@H](C3)N(C)CC2 | 29 nM | > 10000 nM | > 10000 nM | 
27 | C/C=C/COc1cccc2c1-c1cccc3c1[C@@H](C2)N(CCC)CC3 | 11 nM |  |  | 
28 | CCCN1CCc2cccc3c2[C@H]1Cc1ccc2c(C)c(C)oc2c1-3 | 510 nM | > 10000 nM | > 10000 nM | 
29 | CC1Cc2ccc3c(c2O1)-c1cc(O)cc2c1[C@@H](C3)N(C)CC2 (mixture of isomers) | 12 nM |  |  | 
30 | C=CCOc1cccc2c1-c1cccc3c1[C@@H](C2)N(C)CC3 | 12 nM | > 10000 nM | > 10000 nM | Emax [4]: 61%; EC50 ([5]; read-out: EC50): 56 nM; Imax [6]: 100%; IC50 ([7]; read-out: IC50): 323 nM
31 | CN1CCc2cccc3c2[C@H]1Cc1cccc(O)c1-3 | 49 nM | 61 nM | 208 nM | 

— ChEMBL document CHEMBL1159064 (J Med Chem, 2010)
